Measurements from ChEMBL document CHEMBL4765368, “Structure guided design and synthesis of furyl thiazolidinedione derivatives as inhibitors of GLUT 1 and GLUT 4, and evaluation of their anti-leukemic potential” (Eur J Med Chem, 2020).
pIC50: −log10 of the molar value. Calls of active or inactive are those of the source. The rule behind the calls is not given here.

molecular target: T1, Solute carrier family 2, facilitated glucose transporter member 1 (Homo sapiens, UniProt P11166); assay: Inhibition of transport activity of human GLUT1 expressed in hexose transporter deficient VW4000fgy1 yeast cells assessed as reduction in transporter-mediated [14C]-hexose uptake into cells measured after 10 mins by scintillation counting method; type: cell-based; details: not given
T1 sequence (P11166 whole entry): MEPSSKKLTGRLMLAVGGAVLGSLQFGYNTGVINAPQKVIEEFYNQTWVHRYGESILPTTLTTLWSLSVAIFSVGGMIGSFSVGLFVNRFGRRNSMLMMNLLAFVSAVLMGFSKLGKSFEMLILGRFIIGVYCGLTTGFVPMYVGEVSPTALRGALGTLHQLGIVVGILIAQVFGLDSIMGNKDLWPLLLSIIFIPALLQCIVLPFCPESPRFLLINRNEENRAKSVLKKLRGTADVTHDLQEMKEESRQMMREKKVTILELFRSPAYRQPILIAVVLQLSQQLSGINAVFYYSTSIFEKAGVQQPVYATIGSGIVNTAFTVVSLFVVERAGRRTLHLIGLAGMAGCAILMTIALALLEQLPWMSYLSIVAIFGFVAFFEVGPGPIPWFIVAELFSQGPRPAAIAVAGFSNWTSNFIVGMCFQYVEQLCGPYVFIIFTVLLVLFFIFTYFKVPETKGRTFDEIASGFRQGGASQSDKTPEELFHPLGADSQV
Procedure, shortened: (§1)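 GLUT1 (VW4000fgy1) or GLUT4 (VW4000fgy1erg4) hxt0 yeast were grown on maltose and then glucose and resuspended in PBS pH 7.4 at OD600 ~10. Compound was used at 0.1–100 μM, final 1% DMSO. Uptake of 5 mM 14C-glucose over 10 min was stopped with ice-cold quench buffer, filtered and counted by scintillation. IC50 was taken from dose-response curves of three independent measurements.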

Q: How did the pIC50 turn out when `Cc1cccc2sc(NC(=O)CN3C(=O)S/C(=C/c4ccco4)C3=O)nc12` was run?
A: 4.14

molecular target: T2, Histone deacetylase 8 (Homo sapiens) (UniProt Q9BY41); assay: (§2) Inhibition of recombinant human His6/SUMO-tagged HDAC8 expressed in Escherichia coli (BL21) DE3 pLysS assessed as residual activity at 50 uM using Boc-Lys(trifluoroacetyl)-AMC as substrate preincubated for 60 mins followed by substrate addition and measured after 60 mins by fluorescence assay relative to control; details: time 120.0 min
T2 sequence (whole entry): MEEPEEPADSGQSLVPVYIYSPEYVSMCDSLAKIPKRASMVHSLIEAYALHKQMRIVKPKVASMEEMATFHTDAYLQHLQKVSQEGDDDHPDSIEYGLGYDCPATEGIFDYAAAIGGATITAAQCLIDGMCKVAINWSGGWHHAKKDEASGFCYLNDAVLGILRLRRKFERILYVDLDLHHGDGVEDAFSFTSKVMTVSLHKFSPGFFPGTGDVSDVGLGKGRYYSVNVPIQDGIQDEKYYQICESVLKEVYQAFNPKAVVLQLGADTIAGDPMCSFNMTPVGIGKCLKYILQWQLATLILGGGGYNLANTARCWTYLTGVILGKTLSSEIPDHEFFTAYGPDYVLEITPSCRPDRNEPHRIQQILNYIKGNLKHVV
Procedure, shortened: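 20 μM Boc-Lys(trifluoroacetyl)-AMC was then added for 60 min at 30 °C, the reaction stopped with 1.7 μM SATFMK and developed with 0.4 mg/ml trypsin, and AMC fluorescence read at Ex 350/Em 450 nm. Triplicates; percent relative activity.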

Q: How did the Activity turn out when `O=C(CN1C(=O)S/C(=C/c2ccco2)C1=O)Nc1ccc(F)cc1` was run?
A: > 50%

Q: Which Activity does the source give for `O=C(CN1C(=O)S/C(=C/c2ccco2)C1=O)Nc1cccc(C(F)(F)F)c1` here?
A: > 50%

Q: How did the Activity turn out when `O=C(CN1C(=O)S/C(=C/c2ccco2)C1=O)Nc1nccs1` was run?
A: > 50%

Q: With `Cc1c(NC(=O)CN2C(=O)S/C(=C/c3ccco3)C2=O)c(=O)n(-c2ccccc2)n1C` as the compound, how does the Activity read?
A: > 50%

Q: Which Activity does the source give for `O=C(CN1C(=O)S/C(=C/c2ccco2)C1=O)Nc1cccc(F)c1` here?
A: > 50%

Q: `O=C(CN1C(=O)S/C(=C/c2ccco2)C1=O)Nc1ccc(F)cc1F` was tested. Which Activity did it give?
A: > 50%

Q: With `Cc1cccc2sc(NC(=O)CN3C(=O)S/C(=C/c4ccco4)C3=O)nc12` as the compound, how does the Activity read?
A: > 50%

Q: How did the Activity turn out when `Cc1ccc(NC(=O)CN2C(=O)S/C(=C/c3ccco3)C2=O)cc1Cl` was run?
A: > 50%

Q: With `O=C(CN1C(=O)S/C(=C/c2ccco2)C1=O)Nc1c(F)cc(Br)cc1F` as the compound, how does the Activity read?
A: > 50%

Q: How did the Activity turn out when `O=C(CN1C(=O)S/C(=C/c2ccco2)C1=O)Nc1ccccc1F` was run?
A: > 50%

Q: `COc1ccc(NC(=O)CN2C(=O)S/C(=C/c3ccco3)C2=O)cc1` was tested. Which Activity did it give?
A: > 50%

tested on: KCL-22; assay: Cytotoxicity against human KCL-22 cells assessed as reduction in cell viability measured after 48 hrs by Hoechst 33342/propidium iodide staining based imaging analysis; type: functional; details: not given
Procedure, shortened: (§3)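 Cells were seeded at 10,000 per well (HS-27 at 3,000) in 10% FBS RPMI (leukemic lines) or DMEM (MDA-MB-231, HS-27). Compound in DMSO (1% v/v final) at 0.5–100 µM for 48 h. Hoechst 33342 and PI were added 2 h before automated imaging; dead cells were co-stained. Quadruplicates. CC50 was taken by linear interpolation between the two concentrations nearest 50% death.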

Q: How did the CC50 turn out when `Cc1cccc2sc(NC(=O)CN3C(=O)S/C(=C/c4ccco4)C3=O)nc12` was run?
A: 97 µM

molecular target: T3, Solute carrier family 2, facilitated glucose transporter member 4 (Homo sapiens, UniProt P14672); assay: Inhibition of transport activity of human GLUT4 expressed in hexose transporter deficient W4000fgy1 erg4 yeast cells assessed as reduction in transporter-mediated [14C]-hexose uptake into cells measured after 10 mins by scintillation counting method; type: cell-based; details: not given; procedure, shortened: as §1
T3 sequence (P14672 whole entry): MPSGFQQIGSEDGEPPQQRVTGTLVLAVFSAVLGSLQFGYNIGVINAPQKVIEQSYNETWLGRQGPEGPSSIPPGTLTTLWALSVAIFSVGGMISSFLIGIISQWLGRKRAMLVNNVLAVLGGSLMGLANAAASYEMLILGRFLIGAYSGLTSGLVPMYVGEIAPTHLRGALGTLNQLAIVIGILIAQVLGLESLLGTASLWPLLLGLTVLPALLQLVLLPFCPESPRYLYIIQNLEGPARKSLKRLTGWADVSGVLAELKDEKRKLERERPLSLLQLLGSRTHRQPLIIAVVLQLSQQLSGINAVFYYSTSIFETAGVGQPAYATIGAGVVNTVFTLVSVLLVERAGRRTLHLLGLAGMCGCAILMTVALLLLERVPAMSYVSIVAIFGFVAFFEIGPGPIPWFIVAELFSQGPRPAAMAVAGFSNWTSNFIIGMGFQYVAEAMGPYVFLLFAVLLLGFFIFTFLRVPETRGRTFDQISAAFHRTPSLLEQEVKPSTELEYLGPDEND

Q: `Cc1cccc2sc(NC(=O)CN3C(=O)S/C(=C/c4ccco4)C3=O)nc12` was tested. Which pIC50 did it give?
A: 3.91

tested on: K562; assay: Cytotoxicity against human K562 cells assessed as reduction in cell viability measured after 48 hrs by Hoechst 33342/propidium iodide staining based imaging analysis; type: functional; details: not given; procedure, shortened: as §3

Q: For `Cc1cccc2sc(NC(=O)CN3C(=O)S/C(=C/c4ccco4)C3=O)nc12`, which CC50 is on record?
A: 97.1 µM

molecular target: Histone deacetylase 4 (Homo sapiens) (UniProt P56524); assay: as §2, with “N-terminal GST-tagged HDAC4 (627 to end residues)” for “His6/SUMO-tagged HDAC8”, “baculovirus infected Sf9 insect cells” for “Escherichia coli (BL21) DE3 pLysS”; details: time 120.0 min
Sequence (P56524 whole entry): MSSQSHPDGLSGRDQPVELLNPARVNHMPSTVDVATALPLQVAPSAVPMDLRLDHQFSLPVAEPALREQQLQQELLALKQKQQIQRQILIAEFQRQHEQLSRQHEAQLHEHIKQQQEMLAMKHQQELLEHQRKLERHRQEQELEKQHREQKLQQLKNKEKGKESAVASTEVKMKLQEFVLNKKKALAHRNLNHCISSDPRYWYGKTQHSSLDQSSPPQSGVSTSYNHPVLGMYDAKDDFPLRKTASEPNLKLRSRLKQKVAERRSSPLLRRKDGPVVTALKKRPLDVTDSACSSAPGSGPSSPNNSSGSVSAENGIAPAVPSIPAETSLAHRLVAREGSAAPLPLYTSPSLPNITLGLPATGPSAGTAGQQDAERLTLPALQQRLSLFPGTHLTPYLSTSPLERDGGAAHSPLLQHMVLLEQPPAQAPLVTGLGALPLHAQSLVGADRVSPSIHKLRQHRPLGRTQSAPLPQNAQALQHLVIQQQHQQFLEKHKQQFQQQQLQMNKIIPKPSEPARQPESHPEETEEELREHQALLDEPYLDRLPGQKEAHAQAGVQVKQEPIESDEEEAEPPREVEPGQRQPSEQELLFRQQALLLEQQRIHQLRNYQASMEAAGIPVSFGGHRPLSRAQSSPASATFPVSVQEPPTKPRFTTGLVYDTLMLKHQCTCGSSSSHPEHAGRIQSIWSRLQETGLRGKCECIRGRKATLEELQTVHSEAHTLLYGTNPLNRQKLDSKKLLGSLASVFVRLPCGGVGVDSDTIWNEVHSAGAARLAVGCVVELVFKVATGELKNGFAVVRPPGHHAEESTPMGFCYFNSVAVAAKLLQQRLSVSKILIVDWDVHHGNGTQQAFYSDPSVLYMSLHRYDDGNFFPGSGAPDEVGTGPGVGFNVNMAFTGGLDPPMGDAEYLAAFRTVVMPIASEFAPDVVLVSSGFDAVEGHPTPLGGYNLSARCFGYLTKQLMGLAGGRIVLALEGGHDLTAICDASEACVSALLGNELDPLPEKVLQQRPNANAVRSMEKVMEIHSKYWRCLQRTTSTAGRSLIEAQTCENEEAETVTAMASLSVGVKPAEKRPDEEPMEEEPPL

Q: `O=C(CN1C(=O)S/C(=C/c2ccco2)C1=O)Nc1ccc(F)cc1` was tested. Which Activity did it give?
A: > 50%

Q: How did the Activity turn out when `O=C(CN1C(=O)S/C(=C/c2ccco2)C1=O)Nc1cccc(C(F)(F)F)c1` was run?
A: > 50%

Q: For `O=C(CN1C(=O)S/C(=C/c2ccco2)C1=O)Nc1nccs1`, which Activity is on record?
A: > 50%

Q: `Cc1c(NC(=O)CN2C(=O)S/C(=C/c3ccco3)C2=O)c(=O)n(-c2ccccc2)n1C` was tested. Which Activity did it give?
A: > 50%

Q: With `O=C(CN1C(=O)S/C(=C/c2ccco2)C1=O)Nc1cccc(F)c1` as the compound, how does the Activity read?
A: > 50%

Q: Which Activity does the source give for `O=C(CN1C(=O)S/C(=C/c2ccco2)C1=O)Nc1ccc(F)cc1F` here?
A: > 50%

Q: For `Cc1cccc2sc(NC(=O)CN3C(=O)S/C(=C/c4ccco4)C3=O)nc12`, which Activity is on record?
A: > 50%

Q: How did the Activity turn out when `Cc1ccc(NC(=O)CN2C(=O)S/C(=C/c3ccco3)C2=O)cc1Cl` was run?
A: > 50%

Q: With `O=C(CN1C(=O)S/C(=C/c2ccco2)C1=O)Nc1c(F)cc(Br)cc1F` as the compound, how does the Activity read?
A: > 50%

Q: `O=C(CN1C(=O)S/C(=C/c2ccco2)C1=O)Nc1ccccc1F` was tested. Which Activity did it give?
A: > 50%

Q: `COc1ccc(NC(=O)CN2C(=O)S/C(=C/c3ccco3)C2=O)cc1` was tested. Which Activity did it give?
A: > 50%

molecular target: T4, Solute carrier family 2, facilitated glucose transporter member 4 (Homo sapiens) (UniProt P14672); assay: Inhibition of transport activity of human GLUT4 expressed in hexose transporter deficient […] erg4 yeast cells assessed as reduction in transporter-mediated [14C]-hexose uptake into cells at 100 uM measured after 10 mins by scintillation counting method relative to control; type: cell-based; details: not given
T4 sequence (whole entry): T3 sequence (P14672 whole entry)
Procedure, shortened: (§4)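 The hxt0 yeast strain expressing one human GLUT was grown at 30 °C and resuspended in PBS pH 7.4 at OD600 ~10. Uptake was started with 14C-glucose at 5 mM final (GLUT1, GLUT4) or 14C-fructose at 10 mM final (GLUT5). It was quenched after 10 min with ice-cold 0.1 M KPi/0.1 M LiCl pH 5.5, filtered and counted by scintillation. Compound at 100 μM with 1% DMSO; DMSO control and phloretin 200 μM (GLUT1/4) or MSNBA 100 μM (GLUT5) as references. Triplicates.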

Q: How did the inhibition turn out when `Cc1cccc2sc(NC(=O)CN3C(=O)S/C(=C/c4ccco4)C3=O)nc12` was run?
A: > 50%

molecular target: T5, Solute carrier family 2, facilitated glucose transporter member 1 (Homo sapiens) (UniProt P11166); assay: Inhibition of transport activity of human GLUT1 expressed in hexose transporter deficient VW4000fgy1 yeast cells assessed as reduction in transporter-mediated [14C]-hexose uptake into cells at 100 uM measured after 10 mins by scintillation counting method relative to control; type: cell-based; details: not given; procedure, shortened: as §4
T5 sequence (whole entry): T1 sequence (P11166 whole entry)

Q: Which inhibition does the source give for `Cc1cccc2sc(NC(=O)CN3C(=O)S/C(=C/c4ccco4)C3=O)nc12` here?
A: > 50%

molecular target: T6, Solute carrier family 2, facilitated glucose transporter member 5 (Homo sapiens) (UniProt P22732); assay: Inhibition of transport activity of human GLUT5 expressed in hexose transporter deficient VW4000 yeast cells assessed as reduction in transporter-mediated [14C]-fructose uptake into cells at 100 uM measured after 10 mins by scintillation counting method; type: cell-based; details: not given; procedure, shortened: as §4
T6 sequence (whole entry): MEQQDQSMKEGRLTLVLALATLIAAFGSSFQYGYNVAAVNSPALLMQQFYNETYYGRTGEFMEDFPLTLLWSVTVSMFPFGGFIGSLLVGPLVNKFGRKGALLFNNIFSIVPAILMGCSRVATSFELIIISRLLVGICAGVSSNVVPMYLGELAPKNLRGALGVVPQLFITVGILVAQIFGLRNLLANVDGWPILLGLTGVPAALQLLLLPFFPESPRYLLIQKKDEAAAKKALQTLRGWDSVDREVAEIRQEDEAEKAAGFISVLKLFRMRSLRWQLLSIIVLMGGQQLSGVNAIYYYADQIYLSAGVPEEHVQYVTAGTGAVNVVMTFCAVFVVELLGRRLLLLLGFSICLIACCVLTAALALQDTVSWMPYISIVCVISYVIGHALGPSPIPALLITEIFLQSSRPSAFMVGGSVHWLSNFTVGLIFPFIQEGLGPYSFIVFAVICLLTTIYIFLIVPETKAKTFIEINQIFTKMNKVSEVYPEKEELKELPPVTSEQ

Q: For `O=C(CN1C(=O)S/C(=C/c2ccco2)C1=O)Nc1ccc(F)cc1`, which inhibition is on record?
A: inactive

Q: Which inhibition does the source give for `O=C(CN1C(=O)S/C(=C/c2ccco2)C1=O)Nc1cccc(C(F)(F)F)c1` here?
A: inactive

Q: How did the inhibition turn out when `O=C(CN1C(=O)S/C(=C/c2ccco2)C1=O)Nc1nccs1` was run?
A: inactive

Q: How did the inhibition turn out when `Cc1c(NC(=O)CN2C(=O)S/C(=C/c3ccco3)C2=O)c(=O)n(-c2ccccc2)n1C` was run?
A: inactive

Q: Which inhibition does the source give for `O=C(CN1C(=O)S/C(=C/c2ccco2)C1=O)Nc1cccc(F)c1` here?
A: inactive

Q: For `O=C(CN1C(=O)S/C(=C/c2ccco2)C1=O)Nc1ccc(F)cc1F`, which inhibition is on record?
A: inactive

Q: How did the inhibition turn out when `Cc1cccc2sc(NC(=O)CN3C(=O)S/C(=C/c4ccco4)C3=O)nc12` was run?
A: inactive

Q: Which inhibition does the source give for `Cc1ccc(NC(=O)CN2C(=O)S/C(=C/c3ccco3)C2=O)cc1Cl` here?
A: inactive

Q: How did the inhibition turn out when `O=C(CN1C(=O)S/C(=C/c2ccco2)C1=O)Nc1c(F)cc(Br)cc1F` was run?
A: inactive

Q: Which inhibition does the source give for `O=C(CN1C(=O)S/C(=C/c2ccco2)C1=O)Nc1ccccc1F` here?
A: inactive

Q: `COc1ccc(NC(=O)CN2C(=O)S/C(=C/c3ccco3)C2=O)cc1` was tested. Which inhibition did it give?
A: inactive

tested on: CCRF-CEM; assay: Cytotoxicity against human CCRF-CEM cells assessed as reduction in cell viability measured after 48 hrs by Hoechst 33342/propidium iodide staining based imaging analysis; type: functional; details: not given; procedure, shortened: as §3

Q: `Cc1cccc2sc(NC(=O)CN3C(=O)S/C(=C/c4ccco4)C3=O)nc12` was tested. Which CC50 did it give?
A: 96.8 µM
